Measurements taken from PubChem BioAssay AID540246 (Broad Institute, 2011).
pIC50: −log10 of the molar value. The source made the active and inactive calls.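 The calls were made as follows: active = IC50 no more than ten times the top valid dose, with luminescence dropping as cells die; inconclusive = flat curve losing 30 to 70% of signal, or poor fit; inactive = the rest, including signal rises.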

Assays:
[1] = cytotoxicity in ldlA[mSR-BI] cells, dose response, cytotoxicity control for SR-BI HDL uptake inhibitor project, cell-based, CellTiter-Glo, 3 h, dry powder (AID 540246); conditions: ldlA[mSR-BI] CHO cells viability, CellTiter-Glo ATP, 3 h
Summary of the method: (§1)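 Test system: ldlA[mSR-BI] cells. Buffer or medium: Ham's F12 growth medium containing 10% FCS. Compound: eight doses per compound. Times: 3 h compound exposure of cells at 37 °C. Technique: cell Titer Glo ATP luminescence. Read-out: IC50 for loss of cell viability fitted from dose series.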

[2] = tested on: ldlA[mSR-BI] CHO cells viability, CellTiter-Glo ATP, 3 h; test: as above
Summary of the method: as §1

Structure (SMILES) | activity change, negative = cytotoxicity ([1]; at 35 µM (top of the series)) | also measured
CCc1cc2cc3c(cc2nc1SCC(=O)OC(C)C)OCO3 | 0.059% (inactive) | 
Cc1cc(C)n(CC(=O)NC2CCCc3c2cnn3-c2ccc(C)c(C)c2)n1 (stereo not given) | 0.308% (inactive) | 
C[C@H](CO)N1C[C@H](C)[C@H](CN(C)S(=O)(=O)c2ccc(F)cc2)Oc2ccc(NC(=O)Cc3ccccc3)cc2C1=O | 2.52% (inactive) | 
C[C@H]1CN([C@@H](C)CO)C(=O)c2cccc(NS(C)(=O)=O)c2O[C@@H]1CN(C)Cc1ccc(Cl)c(Cl)c1 | 7.9% (inactive) | 
C[C@@H]1CN([C@H](C)CO)C(=O)c2cc(NC(=O)Cc3cn(C)c4ccccc34)ccc2O[C@@H]1CN(C)S(=O)(=O)c1ccc(F)cc1 | 4.76% (inactive) | 
Cc1cc(C(=O)C(C)OC(=O)C2=NNC(=O)CC2)c(C)n1-c1ccc(OC(F)F)cc1 (stereo not given) |  | IC50 [2]: > 35 µM (inactive)
C[C@H](CO)N1C[C@H](C)[C@H](CN(C)S(=O)(=O)c2ccc(F)cc2)Oc2ccc(NC(=O)CCC(F)(F)F)cc2C1=O | 0.245% (inactive) | 
CC(OC(=O)c1cccc(NS(C)(=O)=O)c1)C(=O)Nc1ccc(N2CCOCC2)cc1 (stereo not given) | -2.45% (inactive) | 
CNC[C@@H]1Oc2ccc(NC(=O)Cc3cn(C)c4ccccc34)cc2C(=O)N([C@H](C)CO)C[C@H]1C | -2.77% (inactive) | 
COc1ccc(OC)c(CCNC(=O)c2ccc3c(c2)N(Cc2ccc(F)cc2)CCS3)c1 | -8.19% (inactive) | 
C[C@H]1CN([C@@H](C)CO)C(=O)c2cccc(NC(=O)Nc3ccccc3)c2O[C@@H]1CN(C)Cc1ccccc1 | 6.56% (inactive) | 
C[C@@H]1CN([C@@H](C)CO)C(=O)c2cc(NC(=O)Cc3cn(C)c4ccccc34)ccc2O[C@@H]1CN(C)S(=O)(=O)c1ccc(F)cc1 | 6.07% (inactive) | 
C[C@@H]1CN([C@@H](C)CO)C(=O)c2cc(NC(=O)Cc3cn(C)c4ccccc34)ccc2O[C@H]1CN(C)S(=O)(=O)c1ccc(F)cc1 | -10.2% (inactive) | 
CCOC(=O)Nc1cccc(NC(=O)c2cc(OC)cc(OC)c2)c1 |  | IC50 [2]: > 35 µM (inactive)
C[C@H]1CN([C@@H](C)CO)C(=O)c2cccc(NC(=O)Nc3ccc(F)cc3)c2O[C@@H]1CN(C)Cc1ccc(Cl)c(Cl)c1 |  | pIC50 [2]: 4.32
N#Cc1sc2nc(C3CC3)cc(-c3ccc(Cl)cc3)c2c1N | -2.17% (inactive) | 
COc1ccc([C@H]2CC(=O)C=C(c3cccc4c3sc3ccccc34)C2)cc1OC | 3.09% (inactive) | 
C[C@H]1CN([C@@H](C)CO)C(=O)c2cc(NC(=O)Nc3ccccc3)ccc2O[C@@H]1CN(C)Cc1ccc(Cl)c(Cl)c1 | -3.65% (inactive) | 
C[C@@H]1CN([C@H](C)CO)C(=O)c2cc(NC(=O)Cc3cn(C)c4ccccc34)ccc2O[C@H]1CN(C)C(=O)Nc1ccc(F)cc1 | 0.369% (inactive) | 
CCc1sc(N2C(=O)C3C4CCC(C4=C(C)C)C3C2=O)nc1-c1ccccc1 (stereo not given) | 3.35% (inactive) | 
C[C@H]1CN([C@@H](C)CO)C(=O)c2cc(NC(=O)Cc3cn(C)c4ccccc34)ccc2O[C@H]1CN(C)S(=O)(=O)c1ccc(F)cc1 |  | activity change, negative = cytotoxicity ([1]; at 30 µM (top of the series)): -3.79% (inactive)
C[C@@H]1CN([C@H](C)CO)C(=O)c2cc(NC(=O)Cc3cn(C)c4ccccc34)ccc2O[C@H]1CN(C)S(=O)(=O)c1ccc(Cl)cc1 | 1.29% (inactive) | 
C[C@H](CO)N1C[C@H](C)[C@@H](CN(C)S(=O)(=O)c2ccc(F)cc2)Oc2ccc(NC(=O)Cc3cn(C)c4ccccc34)cc2C1=O | 4.04% (inactive) | 
C[C@@H]1CN([C@H](C)CO)C(=O)c2cc(NC(=O)Cc3cn(C)c4ccccc34)ccc2O[C@H]1CN(C)S(=O)(=O)c1ccccc1 | 1.67% (inactive) | 
O=C(Nc1ccc(-c2nc3ccc(NC(=O)c4ccccc4[N+](=O)[O-])cc3[nH]2)cc1)c1ccccc1[N+](=O)[O-] | 6.25% (inactive) | 
CC(C)OCCCNC(=O)c1ccc(C2SCC(=O)N2Cc2ccco2)cc1 (stereo not given) | 0.099% (inactive) | 
C[C@H](CO)N1C[C@H](C)[C@H](CN(C)S(=O)(=O)c2ccc(F)cc2)Oc2ccc(NS(C)(=O)=O)cc2C1=O | -0.83% (inactive) | 
C[C@H]1CN([C@@H](C)CO)C(=O)c2cccc(NC(=O)Nc3ccccc3)c2O[C@@H]1CN(C)Cc1ccc(C(F)(F)F)cc1 | 0.509% (inactive) | 
O=C(Nc1ccc(-c2nc3cc(NC(=O)c4ccc(NC(=O)c5cccc6ccccc56)cc4)ccc3[nH]2)cc1)c1ccc(NC(=O)c2cccc3ccccc23)cc1 | -0.376% (inactive) | 
CCOC(=O)N1CCC(NC(=O)c2ccc3c(c2)N(Cc2ccc(F)cc2)CCS3)CC1 | -2.37% (inactive) | 
